The target in assay [1] is T1, Aurora kinase A (Homo sapiens) (UniProt O14965).
T1 sequence (whole entry): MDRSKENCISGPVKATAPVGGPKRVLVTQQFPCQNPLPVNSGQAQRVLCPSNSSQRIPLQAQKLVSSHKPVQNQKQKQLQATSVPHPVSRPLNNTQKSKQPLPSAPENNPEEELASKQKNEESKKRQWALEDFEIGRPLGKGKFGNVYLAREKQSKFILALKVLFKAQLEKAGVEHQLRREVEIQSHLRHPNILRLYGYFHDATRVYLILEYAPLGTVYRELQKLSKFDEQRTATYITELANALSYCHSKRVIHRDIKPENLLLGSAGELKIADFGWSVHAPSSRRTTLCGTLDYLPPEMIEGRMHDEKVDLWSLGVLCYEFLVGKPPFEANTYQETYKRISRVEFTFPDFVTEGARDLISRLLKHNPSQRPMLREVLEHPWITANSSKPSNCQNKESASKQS
Briefly: Inhibition of AurA at 30 uM by microfluidic mobility shift assay. A digest of the protocol:
(§1)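 Single-concentration screen, singlicate, 30 uM final (diluted from 1 mM DMSO solutions), fluorescently tagged peptide substrate appropriate to each kinase, ATP at apparent Km for each protein. Phosphorylated and unphosphorylated peptides separated electrophoretically; conversion is the phosphorylated peak area over the sum of both peaks. No-inhibitor and no-ATP controls; H89 reference on each plate.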

Assay [2] has as its target Mitogen-activated protein kinase 14 (Homo sapiens, UniProt Q16539). Nature of the assay: Inhibition of p38alpha at 30 uM by microfluidic mobility shift assay. A digest of the protocol:
as §1

In assay [3] the target is Insulin receptor (Homo sapiens) (UniProt P06213). Briefly: Inhibition of INSR at 30 uM by microfluidic mobility shift assay. The gist of the method: as §1
For assay [4], the target named is Glycogen synthase kinase-3 beta (Homo sapiens) (UniProt P49841). Briefly: Inhibition of GSK3B at 30 uM by microfluidic mobility shift assay. A digest of the protocol: as §1
Glycogen synthase kinase-3 beta (Homo sapiens), sequence (P49841 whole entry, looked up): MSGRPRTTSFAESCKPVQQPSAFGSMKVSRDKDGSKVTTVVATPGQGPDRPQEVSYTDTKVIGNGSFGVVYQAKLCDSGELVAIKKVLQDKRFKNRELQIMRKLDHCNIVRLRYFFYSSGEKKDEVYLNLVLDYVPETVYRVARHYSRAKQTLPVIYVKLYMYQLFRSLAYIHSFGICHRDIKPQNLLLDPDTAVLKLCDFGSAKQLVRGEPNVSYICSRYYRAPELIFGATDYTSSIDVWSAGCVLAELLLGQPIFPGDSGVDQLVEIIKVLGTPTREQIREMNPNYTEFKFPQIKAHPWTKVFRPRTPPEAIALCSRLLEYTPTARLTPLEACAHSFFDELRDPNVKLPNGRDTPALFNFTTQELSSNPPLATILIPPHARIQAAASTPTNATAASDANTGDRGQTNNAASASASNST
Assay [5] has as its target Ribosomal protein S6 kinase alpha-5 (Homo sapiens) (UniProt O75582). Nature of the assay: Inhibition of MSK1 at 30 uM by microfluidic mobility shift assay. A digest of the protocol:
as §1

For assay [6], the target named is Mitogen-activated protein kinase 3 (Homo sapiens) (UniProt P27361). Nature of the assay: Inhibition of ERK1 at 30 uM by microfluidic mobility shift assay. A digest of the protocol: as §1
Mitogen-activated protein kinase 3 (Homo sapiens), sequence (P27361 whole entry): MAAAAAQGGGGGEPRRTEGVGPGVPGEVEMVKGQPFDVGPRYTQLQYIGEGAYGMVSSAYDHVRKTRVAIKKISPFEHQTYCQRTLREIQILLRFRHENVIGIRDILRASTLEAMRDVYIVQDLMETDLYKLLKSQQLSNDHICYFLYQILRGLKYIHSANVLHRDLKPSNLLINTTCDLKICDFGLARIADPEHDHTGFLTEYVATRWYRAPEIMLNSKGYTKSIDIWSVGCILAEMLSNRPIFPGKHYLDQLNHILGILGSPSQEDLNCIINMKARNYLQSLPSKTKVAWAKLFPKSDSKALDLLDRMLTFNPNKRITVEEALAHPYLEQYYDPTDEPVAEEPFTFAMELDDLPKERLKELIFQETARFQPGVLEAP
Assay [7] addresses RAC-beta serine/threonine-protein kinase (Homo sapiens) (UniProt P31751). Briefly: Inhibition of AKT2 at 30 uM by microfluidic mobility shift assay. The gist of the method: as §1
For assay [8], the target named is T2, MAP kinase-activated protein kinase 5 (Homo sapiens) (UniProt Q8IW41).
T2 sequence (whole entry): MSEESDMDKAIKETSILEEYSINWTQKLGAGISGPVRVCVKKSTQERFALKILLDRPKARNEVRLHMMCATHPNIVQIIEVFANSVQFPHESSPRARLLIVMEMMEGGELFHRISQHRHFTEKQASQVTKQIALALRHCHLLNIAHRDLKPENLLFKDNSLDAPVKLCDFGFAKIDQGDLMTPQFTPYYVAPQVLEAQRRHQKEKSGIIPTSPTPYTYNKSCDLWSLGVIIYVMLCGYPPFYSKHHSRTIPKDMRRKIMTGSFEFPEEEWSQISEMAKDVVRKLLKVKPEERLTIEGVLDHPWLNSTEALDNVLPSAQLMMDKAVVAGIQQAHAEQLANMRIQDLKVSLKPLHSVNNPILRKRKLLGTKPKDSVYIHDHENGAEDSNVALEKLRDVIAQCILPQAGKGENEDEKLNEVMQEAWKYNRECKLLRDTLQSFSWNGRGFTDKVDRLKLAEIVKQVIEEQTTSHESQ
Nature of the assay: Inhibition of PRAK1 at 30 uM by microfluidic mobility shift assay. A digest of the protocol: as §1

For assay [9], the target named is Tyrosine-protein kinase Lyn (Homo sapiens, UniProt P07948). Nature of the assay: Inhibition of LYN at 30 uM by microfluidic mobility shift assay. The gist of the method:
as §1

Assay [10] addresses Tyrosine-protein kinase ABL1 (Homo sapiens, UniProt P00519). Briefly: Inhibition of ABL at 30 uM by microfluidic mobility shift assay. A digest of the protocol:
as §1

For assay [11], the target named is T3, Serine/threonine-protein kinase Chk1 (Homo sapiens) (UniProt O14757).
T3 sequence (whole entry): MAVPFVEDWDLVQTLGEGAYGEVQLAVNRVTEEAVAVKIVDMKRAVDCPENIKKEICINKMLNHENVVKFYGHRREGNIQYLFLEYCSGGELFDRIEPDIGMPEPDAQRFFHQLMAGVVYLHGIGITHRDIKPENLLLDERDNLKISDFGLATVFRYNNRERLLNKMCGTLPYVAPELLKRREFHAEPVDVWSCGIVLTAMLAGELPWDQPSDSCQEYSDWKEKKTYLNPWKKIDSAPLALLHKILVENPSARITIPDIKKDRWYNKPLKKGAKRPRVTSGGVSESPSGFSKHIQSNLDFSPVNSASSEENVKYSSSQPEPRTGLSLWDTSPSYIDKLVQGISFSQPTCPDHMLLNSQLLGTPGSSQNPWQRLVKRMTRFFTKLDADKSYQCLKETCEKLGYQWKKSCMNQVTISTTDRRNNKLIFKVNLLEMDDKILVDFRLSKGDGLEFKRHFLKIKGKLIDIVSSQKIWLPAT
Nature of the assay: Inhibition of CHK1 at 30 uM by microfluidic mobility shift assay. The gist of the method:
as §1

The target in assay [12] is Tyrosine-protein kinase Fyn (Homo sapiens, UniProt P06241). Nature of the assay: Inhibition of FYN at 30 uM by microfluidic mobility shift assay. A digest of the protocol: as §1
The target of assay [13] is Proto-oncogene tyrosine-protein kinase Src (Homo sapiens, UniProt P12931). Briefly: Inhibition of SRC at 30 uM by microfluidic mobility shift assay. A digest of the protocol: as §1
Proto-oncogene tyrosine-protein kinase Src, sequence (P12931 2-536 limits assumed): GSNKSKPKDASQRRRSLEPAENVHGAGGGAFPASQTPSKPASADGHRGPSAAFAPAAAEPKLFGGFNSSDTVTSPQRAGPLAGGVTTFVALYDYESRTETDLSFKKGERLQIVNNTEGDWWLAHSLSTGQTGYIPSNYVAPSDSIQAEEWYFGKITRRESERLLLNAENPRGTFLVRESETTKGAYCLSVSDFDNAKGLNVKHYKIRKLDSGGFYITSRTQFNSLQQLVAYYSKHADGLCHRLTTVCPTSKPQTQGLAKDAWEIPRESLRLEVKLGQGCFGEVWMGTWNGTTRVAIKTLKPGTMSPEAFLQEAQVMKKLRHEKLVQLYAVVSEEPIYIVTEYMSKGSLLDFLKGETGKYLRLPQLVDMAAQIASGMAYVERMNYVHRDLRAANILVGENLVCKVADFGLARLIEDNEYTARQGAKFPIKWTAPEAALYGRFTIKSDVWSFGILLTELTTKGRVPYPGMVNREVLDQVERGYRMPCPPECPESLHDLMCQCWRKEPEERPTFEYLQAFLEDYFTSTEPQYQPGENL
The target of assay [14] is RAC-alpha serine/threonine-protein kinase (Homo sapiens) (UniProt P31749). Briefly: Inhibition of AKT1 at 30 uM by microfluidic mobility shift assay. The gist of the method: as §1
RAC-alpha serine/threonine-protein kinase (Homo sapiens), sequence (P31749 whole entry): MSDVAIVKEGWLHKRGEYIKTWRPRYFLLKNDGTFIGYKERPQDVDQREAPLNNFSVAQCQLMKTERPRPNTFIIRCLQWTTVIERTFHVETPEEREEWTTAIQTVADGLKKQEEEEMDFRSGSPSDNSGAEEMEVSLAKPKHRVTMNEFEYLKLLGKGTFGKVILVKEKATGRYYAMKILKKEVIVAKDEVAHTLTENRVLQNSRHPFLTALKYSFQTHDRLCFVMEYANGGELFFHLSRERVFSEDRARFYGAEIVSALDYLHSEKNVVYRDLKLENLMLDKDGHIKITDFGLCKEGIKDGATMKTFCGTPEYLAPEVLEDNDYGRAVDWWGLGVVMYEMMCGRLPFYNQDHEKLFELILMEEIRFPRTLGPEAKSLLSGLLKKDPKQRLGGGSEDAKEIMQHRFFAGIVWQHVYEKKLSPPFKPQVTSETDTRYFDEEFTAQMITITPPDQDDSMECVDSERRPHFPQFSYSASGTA
Assay [15] concerns the target MAP kinase-activated protein kinase 2 (Homo sapiens, UniProt P49137). Nature of the assay: Inhibition of MAPKAPK2 at 30 uM by microfluidic mobility shift assay. A digest of the protocol:
as §1

For assay [16], the target named is Serine/threonine-protein kinase Chk2 (Homo sapiens, UniProt O96017). Nature of the assay: Inhibition of CHK2 at 30 uM by microfluidic mobility shift assay. A digest of the protocol: as §1
Serine/threonine-protein kinase Chk2, sequence (O96017 whole entry): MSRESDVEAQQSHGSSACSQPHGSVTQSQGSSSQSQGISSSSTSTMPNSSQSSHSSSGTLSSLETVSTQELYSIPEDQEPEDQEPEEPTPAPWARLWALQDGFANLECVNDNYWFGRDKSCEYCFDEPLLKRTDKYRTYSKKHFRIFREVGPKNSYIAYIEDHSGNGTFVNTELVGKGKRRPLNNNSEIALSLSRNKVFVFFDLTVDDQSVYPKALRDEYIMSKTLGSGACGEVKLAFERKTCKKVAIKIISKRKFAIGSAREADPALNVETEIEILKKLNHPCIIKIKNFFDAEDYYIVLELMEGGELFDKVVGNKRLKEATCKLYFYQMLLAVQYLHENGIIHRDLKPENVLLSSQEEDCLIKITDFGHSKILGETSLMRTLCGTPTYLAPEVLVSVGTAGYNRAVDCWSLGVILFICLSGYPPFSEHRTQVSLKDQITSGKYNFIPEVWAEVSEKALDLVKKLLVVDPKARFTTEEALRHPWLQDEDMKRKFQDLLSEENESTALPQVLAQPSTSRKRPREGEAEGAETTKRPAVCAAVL
Assay [17] concerns the target Mitogen-activated protein kinase 1 (Homo sapiens) (UniProt P28482). Briefly: Inhibition of ERK2 at 30 uM by microfluidic mobility shift assay. The gist of the method: as §1
The target of assay [18] is Tyrosine-protein kinase Lck (Homo sapiens, UniProt P06239). Briefly: Inhibition of LCK at 30 uM by microfluidic mobility shift assay. A digest of the protocol:
as §1

Assay [19] can be described thus: Inhibition of PKA at 30 uM by microfluidic mobility shift assay. The gist of the method:
as §1

In assay [20] the target is T4, Serine/threonine-protein kinase D2 (Homo sapiens) (UniProt Q9BZL6).
T4 sequence (whole entry): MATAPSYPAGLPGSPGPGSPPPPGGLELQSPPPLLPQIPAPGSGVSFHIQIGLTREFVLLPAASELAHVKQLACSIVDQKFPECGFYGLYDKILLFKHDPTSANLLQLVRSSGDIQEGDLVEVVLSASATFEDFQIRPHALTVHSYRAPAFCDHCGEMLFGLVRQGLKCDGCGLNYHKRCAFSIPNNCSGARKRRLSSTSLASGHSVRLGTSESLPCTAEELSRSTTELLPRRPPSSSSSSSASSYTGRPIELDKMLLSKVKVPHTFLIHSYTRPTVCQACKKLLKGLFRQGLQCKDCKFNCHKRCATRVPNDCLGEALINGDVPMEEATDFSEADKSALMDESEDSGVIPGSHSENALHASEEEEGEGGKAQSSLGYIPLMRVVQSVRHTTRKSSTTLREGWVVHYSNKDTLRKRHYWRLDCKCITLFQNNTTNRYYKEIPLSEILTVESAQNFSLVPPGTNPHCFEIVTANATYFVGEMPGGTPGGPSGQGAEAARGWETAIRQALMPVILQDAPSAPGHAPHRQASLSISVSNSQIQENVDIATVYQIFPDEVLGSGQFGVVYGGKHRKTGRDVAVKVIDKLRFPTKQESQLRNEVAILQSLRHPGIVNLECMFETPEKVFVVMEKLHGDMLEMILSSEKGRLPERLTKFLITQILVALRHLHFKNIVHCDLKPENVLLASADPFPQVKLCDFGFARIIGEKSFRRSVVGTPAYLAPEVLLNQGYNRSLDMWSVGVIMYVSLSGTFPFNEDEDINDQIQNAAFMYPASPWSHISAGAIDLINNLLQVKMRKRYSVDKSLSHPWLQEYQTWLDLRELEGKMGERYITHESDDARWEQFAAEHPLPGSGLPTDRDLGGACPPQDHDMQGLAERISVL
Nature of the assay: Inhibition of PKD2 at 30 uM by microfluidic mobility shift assay. The gist of the method:
as §1

Assay [21] deals with Ribosomal protein S6 kinase alpha-1 (Homo sapiens) (UniProt Q15418). Nature of the assay: Inhibition of RSK1 at 30 uM by microfluidic mobility shift assay. A digest of the protocol:
as §1

Mitogen-activated protein kinase 14, sequence (Q16539 whole entry): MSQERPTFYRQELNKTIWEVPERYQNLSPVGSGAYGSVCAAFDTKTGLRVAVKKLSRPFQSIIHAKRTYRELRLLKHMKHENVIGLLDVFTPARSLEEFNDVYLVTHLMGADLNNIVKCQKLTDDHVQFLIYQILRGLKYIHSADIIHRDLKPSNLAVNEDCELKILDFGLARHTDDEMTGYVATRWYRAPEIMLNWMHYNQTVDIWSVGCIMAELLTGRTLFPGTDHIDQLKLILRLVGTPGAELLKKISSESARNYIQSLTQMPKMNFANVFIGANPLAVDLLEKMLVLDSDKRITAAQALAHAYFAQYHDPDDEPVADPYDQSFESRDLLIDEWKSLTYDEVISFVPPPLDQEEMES
RAC-beta serine/threonine-protein kinase (Homo sapiens), sequence (P31751 whole entry): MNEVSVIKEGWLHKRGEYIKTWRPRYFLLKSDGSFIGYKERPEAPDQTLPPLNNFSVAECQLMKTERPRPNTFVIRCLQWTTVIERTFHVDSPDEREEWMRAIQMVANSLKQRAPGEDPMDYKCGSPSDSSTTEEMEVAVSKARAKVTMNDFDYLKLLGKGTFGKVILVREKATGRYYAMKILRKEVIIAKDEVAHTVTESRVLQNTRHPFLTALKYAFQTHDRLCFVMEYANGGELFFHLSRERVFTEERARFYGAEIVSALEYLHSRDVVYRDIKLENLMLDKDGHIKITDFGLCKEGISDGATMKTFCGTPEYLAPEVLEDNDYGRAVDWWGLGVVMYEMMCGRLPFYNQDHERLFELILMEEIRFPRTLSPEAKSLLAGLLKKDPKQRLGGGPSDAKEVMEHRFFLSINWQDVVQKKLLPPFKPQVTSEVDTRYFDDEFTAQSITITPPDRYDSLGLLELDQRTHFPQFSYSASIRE
MAP kinase-activated protein kinase 2, sequence (P49137 whole entry, looked up): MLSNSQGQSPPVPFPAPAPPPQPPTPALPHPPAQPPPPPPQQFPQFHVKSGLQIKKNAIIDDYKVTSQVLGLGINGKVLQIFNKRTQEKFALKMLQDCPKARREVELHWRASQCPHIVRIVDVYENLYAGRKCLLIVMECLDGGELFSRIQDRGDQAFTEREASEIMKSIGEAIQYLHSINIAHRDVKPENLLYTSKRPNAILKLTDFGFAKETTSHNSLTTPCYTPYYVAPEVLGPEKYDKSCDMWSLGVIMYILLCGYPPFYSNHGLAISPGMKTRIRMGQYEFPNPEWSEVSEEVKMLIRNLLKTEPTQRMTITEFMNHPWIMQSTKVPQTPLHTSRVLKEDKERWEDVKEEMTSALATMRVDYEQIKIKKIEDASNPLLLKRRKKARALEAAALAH
Tyrosine-protein kinase Lck, sequence (P06239 2-509 limits assumed): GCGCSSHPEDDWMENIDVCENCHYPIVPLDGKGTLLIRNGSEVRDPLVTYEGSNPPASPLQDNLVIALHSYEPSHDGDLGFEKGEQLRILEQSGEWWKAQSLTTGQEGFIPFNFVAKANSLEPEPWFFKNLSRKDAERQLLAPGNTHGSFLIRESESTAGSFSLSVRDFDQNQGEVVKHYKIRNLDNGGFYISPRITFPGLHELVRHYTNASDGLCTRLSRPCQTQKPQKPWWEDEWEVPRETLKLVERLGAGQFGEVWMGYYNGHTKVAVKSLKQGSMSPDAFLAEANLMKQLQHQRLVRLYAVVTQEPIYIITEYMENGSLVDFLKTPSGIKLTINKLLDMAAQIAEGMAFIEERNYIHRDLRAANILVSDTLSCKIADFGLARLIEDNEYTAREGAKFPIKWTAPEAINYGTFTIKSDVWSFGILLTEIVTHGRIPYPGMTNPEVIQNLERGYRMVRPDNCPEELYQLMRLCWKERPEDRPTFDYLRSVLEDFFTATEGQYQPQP
Ribosomal protein S6 kinase alpha-5 (Homo sapiens), sequence (O75582 whole entry, looked up): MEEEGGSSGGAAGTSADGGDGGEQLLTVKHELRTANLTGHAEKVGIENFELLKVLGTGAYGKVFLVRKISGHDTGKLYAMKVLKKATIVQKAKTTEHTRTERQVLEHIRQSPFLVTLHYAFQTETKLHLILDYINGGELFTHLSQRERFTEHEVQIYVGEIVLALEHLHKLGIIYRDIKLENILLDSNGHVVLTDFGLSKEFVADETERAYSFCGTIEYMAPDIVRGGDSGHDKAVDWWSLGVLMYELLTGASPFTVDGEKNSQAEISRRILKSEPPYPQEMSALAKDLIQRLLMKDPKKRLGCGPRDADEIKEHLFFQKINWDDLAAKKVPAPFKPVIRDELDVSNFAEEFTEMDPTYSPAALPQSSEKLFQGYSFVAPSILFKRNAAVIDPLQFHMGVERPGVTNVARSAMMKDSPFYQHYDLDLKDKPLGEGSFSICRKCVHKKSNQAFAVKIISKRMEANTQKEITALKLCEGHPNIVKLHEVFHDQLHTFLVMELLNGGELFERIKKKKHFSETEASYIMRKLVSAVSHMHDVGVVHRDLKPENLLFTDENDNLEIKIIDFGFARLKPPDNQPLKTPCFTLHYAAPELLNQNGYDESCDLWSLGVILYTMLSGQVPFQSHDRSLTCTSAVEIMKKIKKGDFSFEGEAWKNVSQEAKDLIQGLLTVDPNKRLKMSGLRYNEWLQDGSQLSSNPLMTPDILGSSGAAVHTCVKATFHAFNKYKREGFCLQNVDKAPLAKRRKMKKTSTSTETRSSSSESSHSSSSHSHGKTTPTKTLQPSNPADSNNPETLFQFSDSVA

Regarding `Nc1n[nH]c2cc(CC3CCNCC3)[nH]c(=O)c12`, the inhibition in [1] was found to be 5%; in [2], 3%; in assay [3], 1%; in assay [4], 4%; in assay [5], 62%; in assay [6] it was 4%. In addition, the inhibition in [7] was 6%; in assay [8], 3%; in assay [9] it was -1%; in assay [10], 7%; in assay [11], 16%; in [12], -3%. In addition, the inhibition in [13] is 4%; in [14] it was 13%; in assay [15] it was 35%; in assay [16] it was 7%; in assay [17], -2%; in assay [18] it was 4%. The values for the inhibition in assay [19], in assay [20] and in assay [21] were 71%, -6% and 11%, respectively.
As to `Cc1cc2nn(-c3ccccc3)c(N)c2c(N2CCCCC2)n1`, the inhibition is 10% in [1]; 10% in [2]; -2% in assay [3]; 7% in assay [4]; 10% in assay [5]; 4% in assay [6]. Besides, the inhibition was -7% in assay [7]; 10% in assay [8]; 8% in assay [9]; 7% in assay [10]; -1% in assay [11]; 7% in assay [12]. Further, the inhibition in assay [13] worked out at 7%; in assay [14] it was 1%; in [15] it was 7%; in assay [16] it was 4%; in assay [17], 6%; in assay [18] it was 12%. Besides, the inhibition amounted to 2% in [19], 5% in assay [20] and 4% in [21].
For the molecule `COCCNc1nc(C)cc2nn(-c3ccccc3)c(N)c12`, the inhibition worked out at 32% in assay [1]; 3% in assay [2]; 1% in [3]; 10% in assay [4]; 3% in assay [5]; 3% in [6]. Also, the inhibition was 2% in assay [7]; 2% in [8]; 6% in assay [9]; 4% in [10]; 0% in assay [11]; -3% in assay [12]. Moreover, the inhibition in assay [13] is 2%; in assay [14], 3%; in [15], 3%; in assay [16], 4%; in [17], -1%; in [18], 0%. Moreover, the inhibition was 1% in assay [19], -1% in assay [20] and 2% in [21].
Consider `Cc1cc2c(c(N)nn2C)c(N2CCOCC2)n1`, for which the inhibition is 17% in assay [1]; 2% in [2]; 3% in assay [3]; 8% in assay [4]; 4% in assay [5]; 4% in assay [6]. Further, the inhibition in [7] was 12%; in [8], 5%; in [9], 17%; in assay [10], 15%; in assay [11] it was -5%; in assay [12] it was 9%. Further, the inhibition in assay [13] was 7%; in assay [14], -8%; in assay [15] it was -2%; in assay [16] it was 3%; in [17] it was -1%; in [18], 10%. The inhibition was -2% in [19], -4% in assay [20] and 1% in assay [21].
`Nc1n[nH]c2cc(-c3cccs3)[nH]c(=O)c12`: the inhibition in assay [1] came to 67%; in [2], 6%; in [3], 21%; in assay [4] it was 89%; in assay [5], 63%; in [6] it was 15%. Further, the inhibition in assay [7] was 5%; in assay [8] it was 12%; in assay [9] it was 63%; in assay [10] it was 63%; in [11], 44%; in [12], 69%. Also, the inhibition in [13] is 74%; in [14], 4%; in [15] it was 58%; in [16] it was 59%; in assay [17], 15%; in [18], 58%. Besides, the inhibition was found to be 79% in assay [19], 5% in [20] and 35% in [21].

What is called inhibition is the drop in the measured response relative to a control, in per cent.

The values above are taken from ChEMBL document CHEMBL1811853, “Design and evaluation of 3-aminopyrazolopyridinone kinase inhibitors inspired by the natural product indirubin” (Bioorg Med Chem, 2011).
